Converted amounts (≈) assume the structure as drawn.
Key:
[1] = tested on: HCT-116; assay: Induction of cell cycle arrest in human HCT116 cells assessed as accumulation at G0/G1 phase at 10 uM after 24 hrs by flow cytometry (reference value: 74.2 %); format: functional
In short: (§1)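 HCT116 cells (1.0 × 10^6) were plated for 24 h, then exposed to compound for 24 or 48 h, with 0.1% DMSO as control. DNA staining used a BD Cycletest Plus DNA reagent kit, and phase percentages (subG1, G0/G1, S, G2/M) were scored; data representative of three independent experiments.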

[2] = tested on: HCT-116; assay: Induction of cell cycle arrest in human HCT116 cells assessed as accumulation at SubG1 phase at 10 uM after 48 hrs by flow cytometry (reference value: 2.3 %); format: functional; in short: as §1
[3] = tested on: HCT-116; assay: Induction of cell cycle arrest in human HCT116 cells assessed as accumulation at SubG1 phase at 10 uM after 24 hrs by flow cytometry (reference value: 5.7 %); format: functional; in short: as §1
[4] = tested on: HCT-116; assay: Antiproliferative activity against human HCT116 cells after 3 days by WST-1 assay; format: functional, cell-based; settings: HCT-116, 72 h
In short: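 HCT116 human colon cancer cells exposed to compounds for 3 days; growth read by WST-1 assay; IC50 derived from triplicate assays.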

[5] = tested on: Mus musculus; assay: Toxicity in human HCT116 cells xenografted in BALB/c- nu.nu mouse assessed as relative body weight change at 45 mg/kg, po administered every alternate days for 14 days measured up to day 16; format: organism-based, HCT-116; design: dose 45 mg/kg, route oral; settings: in vivo, 336 h
In short: (§2)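 Nude mice bearing HCT116 xenografts of 90–110 mm3, grouped as vehicle (0.1% Tween 80, n = 6) or treated (n = 7); oral dosing at 45 or 80 mg/kg on days 0, 2, 4, 6, 8, 10, 12 and 14. Tumor volume and body weight followed over 16 days; tumor effect given as T/C; two-tailed Student t-test versus control, with standard errors shown.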

[6] = tested on: HCT-116; assay: Antitumor activity against human HCT116 cells xenografted in BALB/c nu/nu mouse assessed as suppression of tumor growth at 45 mg/kg, po administered every alternate days for 14 days measured up to day 16 relative to control; format: functional; in short: as §2
[7] = tested on: HCT-116; assay: Induction of cell cycle arrest in human HCT116 cells assessed as accumulation at G2/M phase at 10 uM after 48 hrs by flow cytometry (reference value: 5.4 %); format: functional; in short: as §1
[8] = tested on: HCT-116; assay: Induction of cell cycle arrest in human HCT116 cells assessed as accumulation at G2/M phase at 10 uM after 24 hrs by flow cytometry (reference value: 9.5 %); format: functional; in short: as §1
[9] = tested on: HCT-116; assay: Induction of cell cycle arrest in human HCT116 cells assessed as accumulation at S phase at 10 uM after 48 hrs by flow cytometry (reference value: 10.4 %); format: functional; in short: as §1
[10] = tested on: HCT-116; assay: Induction of cell cycle arrest in human HCT116 cells assessed as accumulation at S phase at 10 uM after 24 hrs by flow cytometry (reference value: 10.6 %); format: functional; in short: as §1
[11] = tested on: HCT-116; assay: Induction of cell cycle arrest in human HCT116 cells assessed as accumulation at G0/G1 phase at 10 uM after 48 hrs by flow cytometry (reference value: 81.9 %); format: functional; in short: as §1
[12] = Solubility of the compound in 10 % DMSO/Water; format: physicochemical
[13] = biological target: Histone deacetylase 2 (Homo sapiens, UniProt Q92769); assay: Inhibition of HDAC2
[14] = biological target: Histone deacetylase 1 (Homo sapiens, UniProt Q13547); assay: Inhibition of HDAC1
[15] = tested on: Mus musculus; assay: Toxicity in human HCT116 cells xenografted in BALB/c nu/nu mouse assessed as relative body weight change at 80 mg/kg, po for 14 days measured up to day 16; format: organism-based, HCT-116; design: dose 80 mg/kg, route oral; settings: in vivo, 336 h; in short: as §2
[16] = tested on: HCT-116; assay: Antitumor activity against human HCT116 cells xenografted in BALB/c nu/nu mouse assessed as suppression of tumor growth at 80 mg/kg, po administered every alternate days for 14 days measured up to 16 days relative to control; format: functional; in short: as §2
[17] = Half life in BALB/c mouse at 45 mg/kg, po by HPLC-ESI-MS/MS analysis; format: ADME, organism-based; design: dose 45 mg/kg, route oral; settings: in vivo
[18] = Tmax in BALB/c mouse at 45 mg/kg, po by HPLC-ESI-MS/MS analysis; format: ADME, organism-based; design: dose 45 mg/kg, route oral; settings: in vivo
[19] = Cmax in BALB/c mouse at 45 mg/kg, po by HPLC-ESI-MS/MS analysis; format: ADME, organism-based; design: dose 45 mg/kg, route oral; settings: in vivo

Chain of Histone deacetylase 2 (Q92769 whole entry): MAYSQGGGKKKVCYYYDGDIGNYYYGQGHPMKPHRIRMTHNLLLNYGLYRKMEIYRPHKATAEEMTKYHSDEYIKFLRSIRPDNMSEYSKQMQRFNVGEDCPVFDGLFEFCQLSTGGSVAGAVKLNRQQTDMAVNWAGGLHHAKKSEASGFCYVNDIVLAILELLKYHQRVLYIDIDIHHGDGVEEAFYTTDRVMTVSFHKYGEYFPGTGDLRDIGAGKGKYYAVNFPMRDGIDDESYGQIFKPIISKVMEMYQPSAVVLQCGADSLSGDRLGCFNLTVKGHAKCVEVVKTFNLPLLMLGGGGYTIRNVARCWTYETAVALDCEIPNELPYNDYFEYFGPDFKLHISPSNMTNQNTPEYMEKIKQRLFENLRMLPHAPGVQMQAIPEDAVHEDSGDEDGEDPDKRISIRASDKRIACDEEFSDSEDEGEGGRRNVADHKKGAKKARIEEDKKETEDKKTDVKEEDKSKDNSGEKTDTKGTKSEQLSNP
Chain of Histone deacetylase 1 (Q13547 whole entry): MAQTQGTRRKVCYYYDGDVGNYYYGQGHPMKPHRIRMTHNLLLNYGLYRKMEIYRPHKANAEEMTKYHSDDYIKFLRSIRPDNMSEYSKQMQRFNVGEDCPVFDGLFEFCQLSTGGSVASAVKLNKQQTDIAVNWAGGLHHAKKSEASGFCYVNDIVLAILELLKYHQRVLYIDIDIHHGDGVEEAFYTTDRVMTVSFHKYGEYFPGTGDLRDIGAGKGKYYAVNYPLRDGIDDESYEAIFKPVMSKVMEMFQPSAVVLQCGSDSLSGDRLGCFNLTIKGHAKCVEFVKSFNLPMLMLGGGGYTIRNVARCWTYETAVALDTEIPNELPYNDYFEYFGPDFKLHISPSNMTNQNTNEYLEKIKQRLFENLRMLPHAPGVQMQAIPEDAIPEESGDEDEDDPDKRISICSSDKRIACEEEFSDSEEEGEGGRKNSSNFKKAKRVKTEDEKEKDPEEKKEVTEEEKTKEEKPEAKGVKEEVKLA

SMILES | Activity [1] | Activity [2] | Activity [3] | IC50 [4] | Activity [5] | T/C [6] | Activity [7] | Activity [8] | Activity [9] | Activity [10] | Activity [11] | solubility [12] | IC50 [13] | IC50 [14] | Activity [15] | T/C [16] | half-life [17] | Tmax [18] | Cmax [19]
Nc1ccccc1NC(=O)c1ccc(CNC(=O)OCc2cccnc2)cc1 [ENTINOSTAT] | 72.7% | 30.2% | 8.8% | 0.76 µM | Toxic | 51% | 5.5% | 13.6% | 2.2% | 4.9% | 62.1% |  |  |  |  |  |  |  | 
CCC(=O)NCc1ccc(C(=O)Nc2cc(-c3cccs3)ccc2N)cc1 | 79.5% | 1.4% | 4.6% | 0.56 µM |  |  | 20.8% | 10.7% | 2.8% | 5.2% | 75% | 500 µg/mL (≈ 1320 µM) | 0.47 µM | 0.04 µM |  |  |  |  | 
Nc1ccc(-c2cccs2)cc1NC(=O)c1ccc(CNC(=O)N2CCOCC2)cc1 |  |  |  | 0.44 µM |  |  |  |  |  |  |  |  | 0.88 µM | 0.1 µM |  |  |  |  | 
Nc1ccc(-c2cccs2)cc1NC(=O)c1ccc(CN(CCO)Cc2ccc3c(c2)OCO3)cc1 |  |  |  | 0.49 µM |  |  |  |  |  |  |  | < 100 µg/mL | 0.74 µM | 0.06 µM |  |  |  |  | 
CN1CCN(C(=O)NCc2ccc(C(=O)Nc3cc(-c4cccs4)ccc3N)cc2)CC1 |  |  |  | 0.53 µM |  |  |  |  |  |  |  | 1000 µg/mL (≈ 2220 µM) | 0.8 µM | 0.08 µM |  |  |  |  | 
CCN1CCN(C(=O)NCc2ccc(C(=O)Nc3cc(-c4cccs4)ccc3N)cc2)C(=O)C1=O | 71.5% | 1.4% | 2.3% | 0.51 µM | Non-toxic | 60% | 20.5% | 22.4% | 2.8% | 3.8% | 75.3% | 600 µg/mL (≈ 1220 µM) | 0.67 µM | 0.05 µM | Non-toxic | 47% | 2.2 h | 1 h | 8.3 µM
Nc1ccccc1NC(=O)c1ccc(CN(CCO)Cc2ccc3c(c2)OCO3)cc1 |  |  |  | 1.2 µM |  |  |  |  |  |  |  | 200 µg/mL (≈ 477 µM) | 3.36 µM | 1.17 µM |  |  |  |  | 
